Format in all cases: functional
Assay [1] relates to Escherichia coli. Put plainly: Antibacterial activity against Escherichia coli MC1061 after 16 to 18 hrs by microbroth dilution assay. In short, it runs like this:
(§1)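 CLSI microbroth dilution. Compound was two-fold serially diluted from a 64 μM starting concentration into wells holding ~5 × 10^4 CFU of the test strain. After 16–18 h incubation, the MIC was taken as the lowest concentration causing no visible turbidity.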
In general terms: In broth dilution the organism is exposed to a series of concentrations in liquid medium.

The subject of a further assay is Bacillus cereus. Put plainly: Antibacterial activity against Bacillus cereus ATCC 4342 after 16 to 18 hrs by microbroth dilution assay. In short, it runs like this:
(§2)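 Broth microdilution following CLSI, in LB at 37 °C with aeration. Starting at 64 μM, two-fold serial dilutions were added to wells holding ~5 × 10^4 CFU. Turbidity was inspected after 16–18 h. The MIC was the lowest concentration that inhibited visible growth.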

The subject of assay [2] is Bacillus subtilis. Put plainly: Antibacterial activity against Bacillus subtilis subsp. subtilis str. 168 after 16 to 18 hrs by microbroth dilution assay. In short, it runs like this: as §2
The test system of assay [3] is Bacillus subtilis. Put plainly: Antibacterial activity against Bacillus subtilis ATCC 47096 after 16 to 18 hrs by microbroth dilution assay. In short, it runs like this: (§3)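 Broth microdilution per CLSI in LB at 37 °C with aeration. Twofold serial dilutions from a starting concentration of 64 μM were added to wells holding ~5 × 10^4 CFU of the test strain. Turbidity was read after 16–18 h. MIC was taken as the lowest concentration with no visible growth.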

In the next assay the test system is Bacillus thuringiensis. Put plainly: Antibacterial activity against Bacillus sp. Al Hakam after 16 to 18 hrs by microbroth dilution assay. The essentials:
as §2

In the next assay the test system is Enterococcus faecium. Put plainly: Antibacterial activity against Vancomycin-resistant Enterococcus faecium U503 after 16 to 18 hrs by microbroth dilution assay. In short, it runs like this: as §3
The test system of another assay is Staphylococcus aureus. Put plainly: Antibacterial activity against Methicillin-resistant Staphylococcus aureus USA300 after 16 to 18 hrs by microbroth dilution assay. In short, it runs like this:
as §3

Assay [4] is described as follows: Antifungal activity against Saccharomyces cerevisiae after 16 to 18 hrs by microbroth dilution assay. The essentials:
(§4)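 Yeast grown in YPD at 30 °C with aeration. CLSI microdilution used two-fold dilutions from a 64 μM start and ~5 × 10^4 CFU per well. Visible turbidity was scored at 16–18 h. The MIC was the lowest concentration without visible growth.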

Assay [5] relates to Mycolicibacterium smegmatis. Put plainly: Antibacterial activity against Mycobacterium smegmatis NRRL B-14616 after 16 to 18 hrs by microbroth dilution assay. The essentials:
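Broth microdilution following CLSI, in LB with 0.05% Tween 80 at 37 °C with aeration. Two-fold serial dilutions started at 64 μM, with ~5 × 10^4 CFU per well. Wells were read by visible turbidity after 16–18 h. The MIC was the lowest concentration preventing visible growth.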

In assay [6] the test system is Escherichia coli. Put plainly: Antibacterial activity against Escherichia coli DH5alpha after 16 to 18 hrs by microbroth dilution assay. Conditions: DH5[alpha]. In short, it runs like this: as §1
The next assay has as its system Pseudomonas putida. Put plainly: Antibacterial activity against Pseudomonas putida KT2440 after 16 to 18 hrs by microbroth dilution assay. The essentials: as §1
The test system of the next assay is Candida albicans. Put plainly: Antifungal activity against Candida albicans after 16 to 18 hrs by microbroth dilution assay. The essentials:
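CLSI microbroth dilution in YPD at 30 °C with aeration. Two-fold serial dilutions started at 128 μM, with ~5 × 10^4 CFU per well. Turbidity was inspected after 16–18 h. The MIC was the lowest concentration inhibiting visible growth.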

The next assay has as its system Debaryomyces hansenii. Put plainly: Antifungal activity against Debaryomyces hansenii after 16 to 18 hrs by microbroth dilution assay. The essentials:
as §4

Assay [7] can be described thus: Antifungal activity against Kluyveromyces lactis after 16 to 18 hrs by microbroth dilution assay. The essentials: as §4
The nature of assay [8]: Antifungal activity against Zygosaccharomyces rouxii after 40 to 42 hrs by microbroth dilution assay. In short, it runs like this: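 CLSI microdilution in YPD at 30 °C with aeration. Two-fold serial dilutions started at 64 μM, with ~5 × 10^4 CFU per well. Incubation was extended to 40–42 h before turbidity inspection. The MIC was the lowest concentration inhibiting visible growth.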

The subject of assay [9] is Bacillus subtilis. Put plainly: Bactericidal activity against Bacillus subtilis ATCC 47096 at 8 to 32 uM after 16 hrs. In short, it runs like this:
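Mid-exponential cultures (OD600 0.4, diluted 1000-fold from stationary cultures into LB) were treated with vehicle (DMSO), 8, 16 or 32 μM at 37 °C. OD595 was read every 10 min for 16 h with shaking between reads. Values were normalized to 0.4 at t = 0 and averaged over three independent cultures.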

In assay [10] the test system is Bacillus subtilis. Put plainly: Bactericidal activity against Bacillus subtilis ATCC 47096 after 16 hrs. Conditions: ATCC 47096, 16 h, read-out: MBC=>99.9.
In assay [11] the test system is Bacillus subtilis. Put plainly: Antibacterial activity against Bacillus subtilis ATCC 47096 assessed as induction of membrane damage after 30 mins by propidium iodide staining based fluorescent microscopic analysis. In short, it runs like this:
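Cells grown in LB at 37 °C to OD600 0.5 were resuspended in PBS pH 7.4 with DMSO vehicle, 8, 32 or 64 μM compound for 30 min at ~22 °C. Cells were then washed, stained with 10 μM propidium iodide for 15 min, immobilized in agarose, and imaged by confocal fluorescence and DIC microscopy.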

Assay [12] concerns Bacillus subtilis. Put plainly: Antibacterial activity against Bacillus subtilis ATCC 47096 assessed as induction of membrane depolarization after 30 mins by DiOC2(3) dye based flow cytometric analysis. The essentials:
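Three independent LB cultures grown to OD600 0.5 were diluted into PBS containing DiOC2(3) with DMSO vehicle, 5 μM CCCP (positive control), or 0.1–1.0 μM compound. Cells were mixed 30 min at ~22 °C and analysed by flow cytometry. Red/green fluorescence ratio geometric means were normalized to vehicle.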
For orientation: Flow cytometry measures light scatter and fluorescence of single cells or particles in a stream.

Assay [13] deals with Bacillus subtilis. Put plainly: Antibacterial activity against Bacillus subtilis P10A derived after 10 passage in presence of JBIR-100 after 16 to 18 hrs by microbroth dilution assay. In short, it runs like this:
(§5)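 Mutants were derived from B. subtilis ATCC 47096 in three independent cultures. Each was passaged 10 times every 24 h at 37 °C in LB, starting at 0.5× MIC and raised in 0.5× MIC steps. Isolates were restreaked three times on drug-free LB agar to confirm stability.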

Assay [14] deals with Bacillus subtilis. Put plainly: Antibacterial activity against Bacillus subtilis P10B derived after 10 passage in presence of JBIR-100 after 16 to 18 hrs by microbroth dilution assay. In short, it runs like this:
as §5

Assay [15] has as its system Bacillus subtilis. Put plainly: Antibacterial activity against Bacillus subtilis P10C derived after 10 passage in presence of JBIR-100 after 16 to 18 hrs by microbroth dilution assay. In short, it runs like this:
as §5

Assay [16] concerns Bacillus subtilis. Put plainly: Antibacterial activity against Bacillus subtilis P10A derived after 10 passage in presence of JBIR-100 after 16 to 18 hrs by microbroth dilution assay relative to Bacillus subtilis ATCC 47096.
Assay [17] relates to Bacillus subtilis. Put plainly: Antibacterial activity against Bacillus subtilis P10B derived after 10 passage in presence of JBIR-100 after 16 to 18 hrs by microbroth dilution assay relative to Bacillus subtilis ATCC 47096.
For assay [18], the system named is Bacillus subtilis. Put plainly: Antibacterial activity against Bacillus subtilis P10C derived after 10 passage in presence of JBIR-100 after 16 to 18 hrs by microbroth dilution assay relative to Bacillus subtilis ATCC 47096.

Converted amounts (≈) assume the structure as drawn. The source made the active and inactive calls. Bounds are passed on as bounds.

In the case of `CO[C@H]1/C=C/C=C(\C)C[C@H](C)[C@H](O)[C@H](C)/C=C(C)/C=C(\C)C(=O)O[C@@H]1[C@@H](C)[C@@H](O)[C@H](C)[C@@]1(O)C[C@@H](OC(=O)/C=C/C(=O)O)[C@H](C)[C@@H](C(C)C)O1`, the MIC in the assay with Escherichia coli [1] was over 64 µM; in the assay with Bacillus cereus, 4 µM (≈ 2.82 µg/mL); in the assay on Bacillus subtilis [2], 8 µM (≈ 5.64 µg/mL); against Bacillus subtilis [3] it was 8 µM (≈ 5.64 µg/mL); against Bacillus thuringiensis, 4 µM (≈ 2.82 µg/mL); with Enterococcus faecium, 16 µM (≈ 11.3 µg/mL). Also, the MIC in the assay with Staphylococcus aureus was 4 µM (≈ 2.82 µg/mL); in assay [4] it was over 64 µM; in assay [5] it was over 64 µM; in the assay with Escherichia coli [6], over 64 µM; in the assay with Pseudomonas putida it was over 64 µM; in the assay on Candida albicans it was over 128 µM. The MIC in the assay with Debaryomyces hansenii was 8 µM (≈ 5.64 µg/mL); in assay [7], over 64 µM; in assay [8], 32 µM (≈ 22.6 µg/mL); in the assay on Bacillus subtilis [13], 16 µM; with Bacillus subtilis [14] it was 16 µM; in the assay with Bacillus subtilis [15], 16 µM. Besides, the outcome in the assay on Bacillus subtilis [9] was Active. Besides, in the assay on Bacillus subtilis [10], the MBC is 16 µM (≈ 11.3 µg/mL). Also, the Activity result in the assay with Bacillus subtilis [11] and with Bacillus subtilis [12] was “Dose-dependent effect” throughout.

Turning to `CC1(C)S[C@@H]2[C@H](NC(=O)[C@H](N)c3ccccc3)C(=O)N2[C@H]1C(=O)O` [AMPICILLIN], the MIC against Bacillus subtilis [3] is 0.125 µM (≈ 0.0437 µg/mL); in the assay on Bacillus subtilis [13] it was 0.125 µM; in the assay on Bacillus subtilis [14], 0.125 µM; in the assay with Bacillus subtilis [15], 0.125 µM.

Regarding `O=C(N[C@H](CO)[C@H](O)c1ccc([N+](=O)[O-])cc1)C(Cl)Cl` [CHLORAMPHENICOL], the MIC stood at 8 µM (≈ 2.59 µg/mL) against Bacillus subtilis [3], 4 µM in the assay on Bacillus subtilis [13], 8 µM with Bacillus subtilis [14] and 8 µM in the assay with Bacillus subtilis [15]. Also, the “fold change (FC)” value in the assay on Bacillus subtilis [16], in the assay with Bacillus subtilis [17] and in the assay on Bacillus subtilis [18] was 2 throughout.

Turning to `O=C(O)c1cn(C2CC2)c2cc(N3CCNCC3)c(F)cc2c1=O` [CIPROFLOXACIN], the MIC in the assay on Bacillus subtilis [3] was determined as 0.125 µM (≈ 0.0414 µg/mL); with Bacillus subtilis [13] it was 0.125 µM; in the assay on Bacillus subtilis [14] it was 0.125 µM; with Bacillus subtilis [15], 0.125 µM.

Consider `NC[C@H]1O[C@H](O[C@H]2[C@H](O)[C@@H](O[C@H]3O[C@H](CO)[C@@H](O)[C@H](N)[C@H]3O)[C@H](N)C[C@@H]2N)[C@H](O)[C@@H](O)[C@@H]1O` [KANAMYCIN], for which the MIC against Bacillus subtilis [3] was 256 µM (≈ 124 µg/mL); in the assay on Bacillus subtilis [13] it was 128 µM; in the assay on Bacillus subtilis [14], 64 µM; in the assay with Bacillus subtilis [15] it was 64 µM. Besides, the “fold change (FC)” value in the assay with Bacillus subtilis [16], in the assay with Bacillus subtilis [17] and with Bacillus subtilis [18] was 2 - 4 throughout.

As for `CO[C@H]1/C=C/O[C@@]2(C)Oc3c(C)c(O)c4c(O)c(c(/C=N/N5CCN(C)CC5)c(O)c4c3C2=O)NC(=O)/C(C)=C\C=C\[C@H](C)[C@H](O)[C@@H](C)[C@@H](O)[C@@H](C)[C@H](OC(C)=O)[C@@H]1C` [RIFAMPIN], the MIC against Bacillus subtilis [3] is 0.0625 µM (≈ 0.0514 µg/mL); with Bacillus subtilis [13], 0.25 µM; with Bacillus subtilis [14] it was 0.125 µM; in the assay with Bacillus subtilis [15], 0.125 µM. For the same compound, the “fold change (FC)” value in the assay with Bacillus subtilis [16], in the assay with Bacillus subtilis [17] and in the assay on Bacillus subtilis [18] was 2 - 4 each time.

`Oc1cc(Cl)ccc1Oc1ccc(Cl)cc1Cl` [TRICLOSAN]: the MIC in the assay on Bacillus subtilis [3] turned out to be 8 µM (≈ 2.32 µg/mL); with Bacillus subtilis [13], 8 µM; in the assay with Bacillus subtilis [14], 8 µM; with Bacillus subtilis [15], 8 µM.

As for `CN[C@H](CC(C)C)C(=O)N[C@H]1C(=O)N[C@@H](CC(N)=O)C(=O)N[C@H]2C(=O)N[C@H]3C(=O)N[C@H](C(=O)N[C@H](C(=O)O)c4cc(O)cc(O)c4-c4cc3ccc4O)[C@H](O)c3ccc(c(Cl)c3)Oc3cc2cc(c3O[C@@H]2O[C@H](CO)[C@@H](O)[C@H](O)[C@H]2O[C@H]2C[C@](C)(N)[C@H](O)[C@H](C)O2)Oc2ccc(cc2Cl)[C@H]1O` [VANCOMYCIN], the MIC against Bacillus subtilis [3] stood at 0.125 µM (≈ 0.181 µg/mL); in the assay on Bacillus subtilis [13] it was 0.125 µM; in the assay with Bacillus subtilis [14], 0.0625 µM; in the assay with Bacillus subtilis [15] it was 0.0625 µM. The “fold change (FC)” value in the assay with Bacillus subtilis [16], with Bacillus subtilis [17] and in the assay on Bacillus subtilis [18] was 2 throughout.

By MIC is commonly meant the lowest concentration found to suppress growth. Usually MBC stands for the smallest concentration meeting the test's criterion for killing.

The values are drawn from ChEMBL document CHEMBL3865782 (2016).
